# Hits are enriched below; roughly 2% of the tested compounds scored in any of these assays.
# LGR2 antag = Drosophila LGR2 receptor signaling inhibition; HEK293 LGR2, CRE-luciferase, bursicon-stimulated, 4 h; inhibition, % at 9.99 µM; 380,000 compounds, 0.35% hits; AID 720647;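 active means drop in luminescence signal, shown as inhibition above about 50% in the replicate tests, limit read from the data, passing the limit was not always enough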;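 further: agonist challenge used bursicon conditioned medium at about half maximal strength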
# Xi reactivation = X-chromosome reactivation activator; XiGFP mouse fibroblasts, % GFP-positive cells imaging, 3 d; cells co-treated with 5-aza-dC sensitizer; scaled so ellipticine positive control = 100%; 360,000 compounds, 0.055% hits; activation, % at 7.58 µM;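 active means mean normalized replicate activation at least 10% and every replicate at or above 10%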;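 further: 0% = median of on-plate neutral control wells and 100% = ellipticine 6 µM median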
#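 Material: XiGFP fibroblasts, SV40-immortalized. Buffer or medium: DMEM plus 5-aza-dC sensitizer. Compound: single concentration per compound, delivered by pin transfer. Times: 3 days compound exposure. Controls: ellipticine 6 µM.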
# TWEAK-Fn14 inh = TWEAK-Fn14 signaling inhibition | 360,000 compounds, 2% hits | inhibition, % at 10 µM | TWEAK-stimulated Fn14 reporter cells, luciferase luminescence, 8 h; in the data active means inhibition above about 50%
# CaV13 FRET inh = Primary screen for inhibitors of IQ motif and Ca2+-dependent inactivation inhibitor domain binding in CACNA1D, Förster resonance energy transfer in living cells, …. HEK cells, CFP/YFP FRET ICDI-IQ, plate reader, 10 min; percent FRET-ratio fall versus neutral wells. inhibition, % at 12.3 µM. 340,000 compounds, 0.098% hits. AID 743397;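 active means mean replicate inhibition of at least 30% and at least 1% of replicates passing that level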;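 further: 0% = median of the neutral control wells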
# TROY NFkB inh = blocks TROY-dependent signaling in reporter cells; inhibition, % at 10 µM; 360,000 compounds, 0.98% hits; Q293 LMP1-TROYcd NF-kB luciferase reporter, 4 h; AID 1347056;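 active means compounds whose plate-normalised and pattern-corrected inhibition of the luciferase reporter signal at the single screening dose is 50% or more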
# * hit, by the source's call; x = no result shown; + = active, no number.
SMILES,LGR2 antag,Xi reactivation,TWEAK-Fn14 inh,CaV13 FRET inh,TROY NFkB inh
Cc1cc2oc(=O)cc(-c3cc4ccccc4o3)c2cc1O,-18,0,5,-16,16
COc1ccc(-c2cc(C(=O)Nc3cccc(O)c3)no2)cc1,35,0,67*,-3,31
CCOC(=O)c1ccc(NC(=S)P(=O)(c2ccccc2)c2ccccc2)cc1,9,0,71*,-6,-13
CCC(=O)N1CC(=O)N2[C@H](CO)[C@H](c3ccc(C#CC4CCCC4)cc3)[C@@H]2C1,11,0,x,x,x
Cc1ccc(-c2nc(-c3ccncc3)no2)c(Cl)c1,75*,0,69*,-4,30
O=C(CSc1nc2nc(-c3cccs3)cc(C(F)(F)F)c2c(=O)[nH]1)Nc1c(F)c(F)c(F)c(F)c1F,-8,0,66*,-1,57*
CC(C)[C@H]1C(=O)NCCC=CC[C@H](C)Oc2ccccc2C(=O)N1C (mixture of isomers),x,0,x,x,x
Cc1ccccc1S(=O)(=O)N1[C@H](C#N)[C@@H](c2ccc(C#CC3CCCC3)cc2)[C@@H]1CO,-7,0,x,x,x
COCCn1c(=O)[nH]c2cc(C(=O)N3CCN(c4ccc(Cl)cc4)CC3)ccc2c1=O,-6,0,25,-3,18
COc1cc2nc(NC(=O)c3ccccc3)sc(=O)c2cc1OC,0,0,72*,-4,7
O=C(Nc1ccc(S(=O)(=O)Nc2nccs2)cc1)c1cccc(N2C(=O)c3ccccc3C2=O)c1,11,0,8,-5,-3
CCCNC(=O)[C@@H]1[C@@H](CO)[C@@H]2Cn3c(ccc(-c4ccccc4OC)c3=O)[C@@H]2N1CC,-3,0,x,x,x
CCCN(C)C[C@H]1Oc2ncc(Br)cc2C(=O)N([C@H](C)CO)C[C@H]1C,12,1,x,x,x
CN(C)c1ccc(N=C/C=C2\N(C)c3ccccc3C2(C)C)cc1,x,x,51*,x,12
Cc1ccc(Cn2c(N)c(S(=O)(=O)c3cccs3)c3nc4ccccc4nc32)cc1,x,x,46,-5,63*
O=C(Nc1nc2cc(Cl)ccc2s1)C1CCCN(S(=O)(=O)c2cccc3cccnc23)C1 (configuration not stated),x,x,84*,x,46
CC(C)NC(=O)N(C)C[C@H]1Oc2ccc(NC(=O)Nc3ccc(F)cc3)cc2CC(=O)N([C@@H](C)CO)C[C@H]1C,18,-1,x,x,x
C[C@H]1CN([C@@H](C)CO)C(=O)c2cc(NC(=O)C3CC3)ccc2O[C@H]1CN(C)C(=O)Nc1ccc(C(F)(F)F)cc1,1,0,x,x,x
COC(=O)c1sc(NC(=S)NC(=O)c2ccccc2F)nc1C,-11,0,52*,-5,21
COc1ccc(Nc2nccc(-c3cccc(N)c3)n2)cc1,26,0,76*,-4,28
Cc1nc(Nc2ccc(S(=O)(=O)N3CCCCC3C)cc2)c2nnn(Cc3ccccc3)c2n1 (configuration not stated),6,0,66*,-5,19
Cc1ccc(S(=O)(=O)N2C[C@H]3n4c(=O)ccc(=O)n4C[C@H](OC(=O)NCC4CCCCC4)[C@@]3(O)C2)cc1,25,0,61*,-5,16
COc1ccc(S(=O)(=O)N(C)C[C@@H]2OCCCC[C@H](C)Oc3ccc(NC(=O)C4CCCCC4)cc3C(=O)N([C@H](C)CO)C[C@H]2C)cc1,-21,9,x,x,x
COc1cccc(CN(C)C[C@H]2OCc3ccccc3-c3c(n(C)c4ccccc34)C(=O)N([C@H](C)CO)C[C@H]2C)c1,-11,0,x,x,x
CO[C@H]1CN(C)C(=O)c2cc(NC(=O)C3CC3)ccc2OC[C@@H](C)N(C(=O)C2CCOCC2)C[C@H]1C,-2,0,x,x,x
Cc1nc2c(ccc3nc(NC(=O)Cc4cccc5ccccc45)sc32)s1,-8,0,38,-7,-24
C[C@H](CO)N1C[C@H](C)[C@H](CN(C)Cc2ccccc2)OCc2cnnn2CCCC1=O,-1,0,x,x,x

# Bioassay records as filed in PubChem.
